The values that follow come from ChEMBL document CHEMBL3351772, “Xenortide Biosynthesis by Entomopathogenic Xenorhabdus nematophila” (J Nat Prod, 2014).

The subject of one test is Leishmania donovani. As to the kind of experiment: Antiparasitic activity against Leishmania donovani. Format: functional, organism-based. The gist of the method: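 Leishmania donovani strain MHOM-ET-67/L82; assay run per an earlier published method.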
A further test relates to L6. In words: Cytotoxicity against rat L6 cells. In kind it is cell-based. The essentials:
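Rat L6 skeletal myoblasts; cytotoxicity assay run per an earlier published method.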

The subject of another test is Plasmodium falciparum. In words: Antiparasitic activity against Plasmodium falciparum NF54. Format: functional, organism-based.
Test [1] deals with Trypanosoma brucei rhodesiense. In words: Antiparasitic activity against Trypanosoma brucei rhodesiense STIB900. In kind it is functional, organism-based.
Another test deals with Trypanosoma cruzi. As to the kind of experiment: Antiparasitic activity against Trypanosoma cruzi Tulahuen C4. In kind it is functional, organism-based.

pIC50: −log10 of the molar value. Square brackets hold non-standard residues; d marks the D form. Peptide text beside a SMILES is read from it. * marks the point of attachment. NMeF = CN[C@@H](Cc1ccccc1)C(=O)O; NMeL = CN[C@@H](CC(C)C)C(=O)O; NHPhenethyl = c1ccc(CCN*)cc1; NMeV = CN[C@H](C(=O)O)C(C)C Some results are limits rather than exact numbers.

By pIC50 is commonly meant −log10 of the IC50, conventionally taken in molar units. A lower pIC50 goes with a large IC50.

As to `CN[C@H](C(=O)N(C)[C@@H](Cc1ccccc1)C(=O)NCCc1ccccc1)C(C)C` (H-[NMeV]-[NMeF]-NHPhenethyl), the pIC50 is 4.60 in the test with Leishmania donovani; under 3.60 in the test with L6; under 3.90 in the test on Plasmodium falciparum; 4.05 in test [1]; 3.88 in the test with Trypanosoma cruzi.
On the same counts, the results for `CN[C@H](C(=O)N(C)[C@@H](Cc1ccccc1)C(=O)NCCc1c[nH]c2ccccc12)C(C)C` are 4.76, 4.07, 5.12, 5.31 and 4.28.
For `CCCCCCCCCCCCCCCCOP(=O)([O-])OCC[N+](C)(C)C` [MILTEFOSINE], the negative-log IC50 (pIC50) in the test on Leishmania donovani is 6.34.
Turning to `CN[C@@H](CC(C)C)C(=O)N(C)[C@@H](Cc1ccccc1)C(=O)NCCc1c[nH]c2ccccc12` [XENORTIDE B], the pIC50 in the test with Leishmania donovani is 3.95; in the test with L6, 4.86; in the test on Plasmodium falciparum, 6.12; in test [1], 5.80; in the test on Trypanosoma cruzi, 4.93.
On the same counts, the results for `CN[C@@H](CC(C)C)C(=O)N(C)[C@@H](Cc1ccccc1)C(=O)NCCc1ccccc1` [XENORTIDE A] (H-[NMeL]-[NMeF]-NHPhenethyl) are 3.90, 3.94, 4.72, 4.65 and 4.33.
